# From ChEMBL document CHEMBL3853331, “Preparation, Antiepileptic Activity, and Cardiovascular Safety of Dihydropyrazoles as Brain-Penetrant T-Type Calcium Channel Blockers” (J Med Chem, 2016)
# Columns and labels:
# [1] = Clearance in Wistar rat plasma at 0.2 mg/kg, iv; type: ADME, organism-based
# Outline: (§1)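 Male Wistar rats dosed iv at 0.2 mg/kg or po at 2 mg/kg. In the inhibited arm, the broad CYP inhibitor aminobenzotriazol was given orally 2 h before dosing. Clearance, Vss and half-life derived from plasma concentrations after the iv dose; Cmax and Tmax from the po dose.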
# [2] = Drug uptake in Wistar rat brain at 10 mg/kg, po measured after 1 hr; type: ADME, organism-based; conditions: read-out: Drug uptake
# Outline: (§2)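 Male Wistar rats given oral doses of 10, 30 or 100 mg/kg. Plasma, brain and CSF collected at 1 h, and at 3 h for the 10 mg/kg dose; compound concentrations measured in each.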
# MDR1 = assay: Apparent permeability across basolateral to apical side in MDCK cells expressing MDR1 (unknown origin) at 1 uM; type: ADME, cell-based, Canis lupus familiaris; conditions: dog
# Outline: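 MDR1-transfected MDCK cell monolayers. Compound tested at 1 µM. Apparent permeability measured in both directions, apical to basolateral and basolateral to apical. Efflux ratio taken from the two directional permeabilities.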
# [3] = target: T1, Voltage-dependent T-type calcium channel subunit alpha-1G (Homo sapiens, UniProt O43497); assay: Inhibition of T-type calcium channel Cav3.1 (unknown origin) expressed in HEK293 cells assessed as calcium influx by Fluo-4-AM dye-based FLIPR assay; type: cell-based
# T1 sequence (O43497 whole entry): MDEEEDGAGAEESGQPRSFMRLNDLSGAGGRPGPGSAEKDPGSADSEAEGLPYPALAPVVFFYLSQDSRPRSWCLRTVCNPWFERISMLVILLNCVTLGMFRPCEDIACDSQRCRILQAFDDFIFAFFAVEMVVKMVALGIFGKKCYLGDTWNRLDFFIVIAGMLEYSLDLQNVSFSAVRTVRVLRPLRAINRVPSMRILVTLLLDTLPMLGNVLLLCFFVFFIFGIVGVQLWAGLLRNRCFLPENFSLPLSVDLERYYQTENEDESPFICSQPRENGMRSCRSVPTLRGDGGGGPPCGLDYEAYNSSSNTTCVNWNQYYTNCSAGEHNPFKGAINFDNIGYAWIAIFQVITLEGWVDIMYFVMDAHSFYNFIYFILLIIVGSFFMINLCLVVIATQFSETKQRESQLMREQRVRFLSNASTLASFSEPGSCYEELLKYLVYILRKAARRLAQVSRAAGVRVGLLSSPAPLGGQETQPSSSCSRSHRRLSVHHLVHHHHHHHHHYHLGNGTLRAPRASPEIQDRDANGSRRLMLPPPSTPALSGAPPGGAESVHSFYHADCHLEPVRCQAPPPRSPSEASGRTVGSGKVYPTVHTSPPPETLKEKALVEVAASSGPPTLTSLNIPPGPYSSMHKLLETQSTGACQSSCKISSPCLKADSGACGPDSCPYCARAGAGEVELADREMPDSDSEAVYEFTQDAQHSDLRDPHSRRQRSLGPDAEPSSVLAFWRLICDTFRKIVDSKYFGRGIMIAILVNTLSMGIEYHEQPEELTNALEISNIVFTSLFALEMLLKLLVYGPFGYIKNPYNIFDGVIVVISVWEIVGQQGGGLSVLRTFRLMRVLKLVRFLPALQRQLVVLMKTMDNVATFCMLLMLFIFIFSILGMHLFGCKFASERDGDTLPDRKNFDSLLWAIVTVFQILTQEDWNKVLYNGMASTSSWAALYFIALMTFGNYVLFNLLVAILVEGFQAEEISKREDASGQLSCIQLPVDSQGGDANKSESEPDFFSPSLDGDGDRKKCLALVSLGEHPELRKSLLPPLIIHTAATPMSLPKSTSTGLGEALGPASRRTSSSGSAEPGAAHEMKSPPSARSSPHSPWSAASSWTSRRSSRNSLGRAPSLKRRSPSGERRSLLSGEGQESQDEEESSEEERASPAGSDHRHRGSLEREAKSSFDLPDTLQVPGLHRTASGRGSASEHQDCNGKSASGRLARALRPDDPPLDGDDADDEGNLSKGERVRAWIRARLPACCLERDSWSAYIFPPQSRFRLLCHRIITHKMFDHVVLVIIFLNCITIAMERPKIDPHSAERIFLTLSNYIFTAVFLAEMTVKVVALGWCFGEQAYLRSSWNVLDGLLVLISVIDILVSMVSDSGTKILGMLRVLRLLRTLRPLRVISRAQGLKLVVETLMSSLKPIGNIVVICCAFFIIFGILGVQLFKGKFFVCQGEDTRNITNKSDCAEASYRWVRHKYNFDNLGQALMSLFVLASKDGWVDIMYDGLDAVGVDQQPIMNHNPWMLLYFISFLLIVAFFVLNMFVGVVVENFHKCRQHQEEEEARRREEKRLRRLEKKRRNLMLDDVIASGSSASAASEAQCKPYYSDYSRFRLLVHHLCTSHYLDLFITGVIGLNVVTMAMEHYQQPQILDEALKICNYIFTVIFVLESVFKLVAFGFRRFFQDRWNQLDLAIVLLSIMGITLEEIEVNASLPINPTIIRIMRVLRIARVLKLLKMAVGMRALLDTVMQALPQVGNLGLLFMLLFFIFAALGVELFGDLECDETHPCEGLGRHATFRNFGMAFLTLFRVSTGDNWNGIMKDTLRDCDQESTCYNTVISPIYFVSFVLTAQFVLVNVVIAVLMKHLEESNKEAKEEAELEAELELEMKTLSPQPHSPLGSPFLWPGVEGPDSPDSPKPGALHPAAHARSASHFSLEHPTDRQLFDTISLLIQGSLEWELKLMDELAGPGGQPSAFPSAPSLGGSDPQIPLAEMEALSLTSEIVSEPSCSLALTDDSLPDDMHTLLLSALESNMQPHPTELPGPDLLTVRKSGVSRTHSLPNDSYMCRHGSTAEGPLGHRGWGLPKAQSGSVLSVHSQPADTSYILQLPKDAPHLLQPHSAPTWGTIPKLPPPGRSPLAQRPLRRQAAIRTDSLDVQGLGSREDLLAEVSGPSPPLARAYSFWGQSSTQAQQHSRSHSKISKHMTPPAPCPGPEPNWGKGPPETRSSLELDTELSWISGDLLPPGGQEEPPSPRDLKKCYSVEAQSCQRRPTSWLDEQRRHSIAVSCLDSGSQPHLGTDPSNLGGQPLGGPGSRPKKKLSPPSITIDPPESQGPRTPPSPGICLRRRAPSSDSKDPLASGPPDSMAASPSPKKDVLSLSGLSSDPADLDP
# Outline: (§3)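 HEK293 cells stably expressing the channel, seeded overnight and loaded 1 h at 37°C with 3 µM Fluo-4-AM. Compounds given as a 3-fold dilution series from 10 µM to 0.05 nM and incubated 3 min. For T-type channels, dilutions in TEAC buffer and stimulation with 10 mM final CaCl2. For Cav1.2, dilutions in assay buffer and stimulation with 20 mM final KCl. IC50 from area under the fluorescence trace against vehicle; mean of at least two experiments.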
# Rattus norvegicus [4] = assay: Anticonvulsant activity in WAG/Rij rat model of generalized nonconvulsive absence-like epilepsy assessed as decrease in number of spontaneous seizures at 100 mg/kg, po administered as single dose at beginning of nocturnal active phase measured over 12 hrs by radiotelometry relative to vehicle control
# [5] = Tmax in Wistar rat plasma at 2 mg/kg, po; type: ADME, organism-based
# Rattus norvegicus [6] = assay: Cardiotoxicity in rat assessed as QT prolongation at 100 mg/kg by electrophysiology method; type: toxicity, organism-based; conditions: in vivo
# Outline: (§4)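 Conscious, freely moving male spontaneously hypertensive rats with telemetry recording MAP, HR and ECG. Single oral dose (5 ml/kg) given as a suspension in 0.5% w/v methylcellulose in water, in the morning during the sleep phase. Vehicle controls run in parallel, n = 8 per group.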
# [7] = target: Voltage-dependent T-type calcium channel subunit alpha-1I (Homo sapiens, UniProt Q9P0X4); assay: Inhibition of T-type calcium channel Cav3.3 (unknown origin) expressed in HEK293 cells assessed as calcium influx by Fluo-4-AM dye-based FLIPR assay; type: cell-based; outline: as §3
# Sequence of Voltage-dependent T-type calcium channel subunit alpha-1I (Q9P0X4 whole entry): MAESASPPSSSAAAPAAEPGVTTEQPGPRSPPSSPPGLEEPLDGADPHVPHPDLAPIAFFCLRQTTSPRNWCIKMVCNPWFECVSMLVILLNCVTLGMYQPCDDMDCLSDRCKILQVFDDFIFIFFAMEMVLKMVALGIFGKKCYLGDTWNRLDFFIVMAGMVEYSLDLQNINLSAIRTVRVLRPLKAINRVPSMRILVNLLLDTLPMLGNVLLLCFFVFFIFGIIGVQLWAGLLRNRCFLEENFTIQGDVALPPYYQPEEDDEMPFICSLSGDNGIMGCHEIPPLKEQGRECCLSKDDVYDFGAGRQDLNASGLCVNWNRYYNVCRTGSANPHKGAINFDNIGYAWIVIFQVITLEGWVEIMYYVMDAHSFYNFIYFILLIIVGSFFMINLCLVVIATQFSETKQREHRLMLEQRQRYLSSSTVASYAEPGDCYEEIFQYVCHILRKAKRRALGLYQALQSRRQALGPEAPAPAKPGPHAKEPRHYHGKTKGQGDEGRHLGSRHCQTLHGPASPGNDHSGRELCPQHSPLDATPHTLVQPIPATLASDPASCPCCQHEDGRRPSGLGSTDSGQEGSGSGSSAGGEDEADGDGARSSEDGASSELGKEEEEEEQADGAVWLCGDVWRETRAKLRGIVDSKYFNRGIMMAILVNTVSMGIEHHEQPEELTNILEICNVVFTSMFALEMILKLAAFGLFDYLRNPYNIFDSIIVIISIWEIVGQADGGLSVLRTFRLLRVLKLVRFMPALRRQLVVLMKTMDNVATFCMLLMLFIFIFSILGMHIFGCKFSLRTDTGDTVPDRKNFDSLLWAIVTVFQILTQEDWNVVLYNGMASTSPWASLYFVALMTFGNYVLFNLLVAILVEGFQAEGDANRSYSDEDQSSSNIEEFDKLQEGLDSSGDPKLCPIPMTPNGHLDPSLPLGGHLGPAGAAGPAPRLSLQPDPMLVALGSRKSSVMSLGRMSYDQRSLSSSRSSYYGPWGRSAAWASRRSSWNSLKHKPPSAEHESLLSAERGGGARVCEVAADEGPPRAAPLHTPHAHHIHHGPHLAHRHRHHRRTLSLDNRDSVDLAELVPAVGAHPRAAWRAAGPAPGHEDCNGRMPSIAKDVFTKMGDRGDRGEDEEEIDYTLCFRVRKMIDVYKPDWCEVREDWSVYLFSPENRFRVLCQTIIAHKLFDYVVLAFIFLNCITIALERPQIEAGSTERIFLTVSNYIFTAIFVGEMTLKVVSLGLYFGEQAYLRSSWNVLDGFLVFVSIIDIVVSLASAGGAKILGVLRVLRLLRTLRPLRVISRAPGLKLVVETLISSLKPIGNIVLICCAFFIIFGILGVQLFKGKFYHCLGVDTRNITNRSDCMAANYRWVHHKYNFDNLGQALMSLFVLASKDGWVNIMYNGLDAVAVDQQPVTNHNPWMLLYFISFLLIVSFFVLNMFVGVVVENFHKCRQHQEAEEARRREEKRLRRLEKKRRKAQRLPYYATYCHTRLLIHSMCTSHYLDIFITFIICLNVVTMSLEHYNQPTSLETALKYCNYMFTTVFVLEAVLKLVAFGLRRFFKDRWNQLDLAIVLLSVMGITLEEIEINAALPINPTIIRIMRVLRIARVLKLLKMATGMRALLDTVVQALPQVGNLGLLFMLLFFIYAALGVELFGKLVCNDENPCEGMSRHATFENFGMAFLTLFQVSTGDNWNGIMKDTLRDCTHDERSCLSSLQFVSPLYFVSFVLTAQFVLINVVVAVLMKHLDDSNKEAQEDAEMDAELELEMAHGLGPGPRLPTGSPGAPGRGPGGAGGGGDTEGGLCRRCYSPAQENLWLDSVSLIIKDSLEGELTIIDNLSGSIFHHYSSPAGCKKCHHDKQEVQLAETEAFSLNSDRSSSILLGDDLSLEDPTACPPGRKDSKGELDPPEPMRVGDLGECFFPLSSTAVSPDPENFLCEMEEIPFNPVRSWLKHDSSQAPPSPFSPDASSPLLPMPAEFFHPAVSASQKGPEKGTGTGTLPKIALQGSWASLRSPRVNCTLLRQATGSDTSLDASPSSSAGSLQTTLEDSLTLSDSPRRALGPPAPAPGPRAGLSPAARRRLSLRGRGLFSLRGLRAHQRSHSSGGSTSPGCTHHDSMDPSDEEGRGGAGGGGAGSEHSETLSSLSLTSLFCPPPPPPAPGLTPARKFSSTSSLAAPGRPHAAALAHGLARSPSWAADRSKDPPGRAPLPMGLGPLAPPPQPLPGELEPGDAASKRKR
# [8] = Drug uptake in Wistar rat CSF at 10 mg/kg, po measured after 1 hr; type: ADME, organism-based, Cerebrospinal fluid; conditions: read-out: Drug uptake; outline: as §2
# Rattus norvegicus [9] = assay: Anticonvulsant activity in WAG/Rij rat model of generalized nonconvulsive absence-like epilepsy assessed as decrease in spontaneous seizures at 100 mg/kg, po administered as single dose at beginning of nocturnal active phase measured over 4 hrs by radiotelometry relative to vehicle control
# Rattus norvegicus [10] = assay: Cardiovascular toxicity in spontaneously hypertensive rat assessed as reduction in heart rate at 100 mg/kg, po; type: organism-based; conditions: in vivo; outline: as §4
# [11] = Drug uptake in Wistar rat brain at 30 mg/kg, po measured after 1 hr; type: ADME, organism-based; conditions: read-out: Drug uptake; outline: as §2
# [12] = Clearance in Wistar rat plasma at 0.2 mg/kg, iv administered 2 hrs after aminobenzotriazol-treatment; type: ADME, organism-based; outline: as §1
# [13] = Plasma concentration in Wistar rat at 100 mg/kg, po measured after 1 hr; type: ADME, organism-based
# [14] = Drug uptake in Wistar rat assessed as unbound drug level measured after 1 hr; type: ADME; conditions: in vivo
# Rattus norvegicus [15] = assay: Cardiovascular toxicity in spontaneously hypertensive rat assessed as reduction in heart rate at 100 mg/kg, po within 6 hrs post dose; type: organism-based; conditions: in vivo; outline: as §4
# Rattus norvegicus [16] = species: Rattus norvegicus; assay: Inhibition of Wistar rat brain potassium channel at 10 uM assessed as reduction in fast potassium current at -80 mV holding potential measured after 180 secs
# Outline: (§5)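 Cortical neurons from E18 Wistar rat embryos, cultured 9-15 days, recorded by manual patch clamp from a holding potential of -80 mV. K+ currents: one 50-ms step to 0 mV, fast as peak outward and slow as end-of-pulse current. Na+ currents: train of fifteen 10-ms steps to 0 mV, peak inward current read at the first and last pulses. Effects read at least 180 s after application.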
# Rattus norvegicus [17] = species: Rattus norvegicus; assay: Inhibition of Wistar rat brain neuronal sodium channel assessed as peak inward current at 10 uM measured during last peak; outline: as §5
# [18] = Drug uptake in Wistar rat CSF at 100 mg/kg, po measured after 1 hr; type: ADME, organism-based, Cerebrospinal fluid; conditions: read-out: Drug uptake; outline: as §2
# [19] = Half life in Wistar rat plasma at 0.2 mg/kg, iv administered 2 hrs after aminobenzotriazol-treatment; type: ADME, organism-based; outline: as §1
# [20] = Oral bioavailability in Wistar rat plasma at 2 mg/kg; type: ADME, organism-based
# [21] = Cmax in Wistar rat plasma at 2 mg/kg, po; type: ADME, organism-based; set-up: dose 2 mg/kg, route oral; outline: as §1
# Cytochrome P450 2D6 = Cytochrome P450 2D6 (Homo sapiens, UniProt P10635); assay: Inhibition of CYP2D6 (unknown origin)
# Sequence of Cytochrome P450 2D6 (P10635 whole entry): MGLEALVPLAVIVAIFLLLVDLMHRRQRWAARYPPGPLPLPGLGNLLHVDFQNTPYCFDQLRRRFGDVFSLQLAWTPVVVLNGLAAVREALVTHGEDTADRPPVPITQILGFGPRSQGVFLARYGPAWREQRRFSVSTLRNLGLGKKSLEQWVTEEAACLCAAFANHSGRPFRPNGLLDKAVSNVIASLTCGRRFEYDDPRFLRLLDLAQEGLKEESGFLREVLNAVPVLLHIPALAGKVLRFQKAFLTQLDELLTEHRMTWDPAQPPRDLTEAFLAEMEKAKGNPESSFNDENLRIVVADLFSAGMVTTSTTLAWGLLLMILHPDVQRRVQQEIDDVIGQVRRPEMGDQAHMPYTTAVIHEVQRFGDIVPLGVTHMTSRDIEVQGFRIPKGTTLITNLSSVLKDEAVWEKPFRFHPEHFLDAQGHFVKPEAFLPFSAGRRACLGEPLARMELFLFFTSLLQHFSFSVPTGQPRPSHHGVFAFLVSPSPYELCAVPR
# [22] = target: Voltage-dependent T-type calcium channel subunit alpha-1H (Homo sapiens, UniProt O95180); assay: Inhibition of human T-type calcium channel Cav3.2 expressed in CHO cells assessed as inhibition of calcium tail current at -60 mV holding potential measured after 150 secs by QPatch assay; type: cell-based
# Outline: (§6)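 CHO cells stably expressing human Cav3.1, Cav3.2 or Cav3.3, automated QPatch recording. 3-ms depolarization to +20 mV from a holding potential of -90 or -60 mV. Ca2+ tail current measured at -60 mV. Cs-glutamate internal and TEA-Cl external solution with 5 mM Ca2+. Effect read 150 s after application.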
# [23] = target: T1, Voltage-dependent T-type calcium channel subunit alpha-1G; assay: Inhibition of human T-type calcium channel Cav3.1 expressed in CHO cells assessed as inhibition of calcium tail current at -90 mV holding potential measured after 150 secs by QPatch assay; type: cell-based; outline: as §6
# [24] = Metabolic stability in human microsomes measured per mg protein; type: ADME, Microsome
# [25] = Plasma concentration in Wistar rat at 30 mg/kg, po measured after 1 hr; type: ADME, organism-based
# [26] = Unbound drug level in Wistar rat brain at 100 mg/kg, po measured after 1 hr; type: ADME, organism-based; conditions: in vivo
# Rattus norvegicus [27] = assay: Anticonvulsant activity in WAG/Rij rat model of generalized nonconvulsive absence-like epilepsy assessed as decrease in total duration of spontaneous seizures at 100 mg/kg, po administered as single dose at beginning of nocturnal active phase measured over 12 hrs by radiotelometry relative to vehicle control
# [28] = Drug uptake in Wistar rat CSF at 30 mg/kg, po measured after 1 hr; type: ADME, organism-based, Cerebrospinal fluid; conditions: read-out: Drug uptake; outline: as §2
structure (smiles),measurement,setting,value
O=C(Nc1ccc(F)cc1)N1N=C(c2ccncc2)CC1c1ccc(F)cc1 (stereo not given),clearance,[1],110 mL/min/kg
same,concentration at 1 h,[2],800 nM
same,Papp B→A at 1 µM,MDR1,44 ×10⁻⁶ cm/s
same,IC50,[3],29 nM
same,inhibition in vivo at 100 mg/kg,Rattus norvegicus [4],63.5%
same,Tmax,[5],0.25 h
same,Activity,Rattus norvegicus [6],Non-Toxic
same,IC50,[7],340 nM
same,concentration at 1 h,[8],19 nM
same,inhibition in vivo at 100 mg/kg,Rattus norvegicus [9],> 99%
same,Activity,Rattus norvegicus [10],Toxic
same,concentration at 1 h,[11],2570 nM
same,clearance,[12],1.6 mL/min/kg
same,concentration at 1 h,[13],1230 nM
same,Drug uptake(free),[14],37 nM
same,Activity,Rattus norvegicus [15],Non-Toxic
same,inhibition,Rattus norvegicus [16],18%
same,inhibition,Rattus norvegicus [17],26%
same,concentration at 1 h,[18],61 nM
same,half-life,[19],120 h
same,bioavailability,[20],4%
same,Cmax,[21],27 nM
same,IC50,Cytochrome P450 2D6,44000 nM
same,IC50,[22],220 nM
same,IC50,[23],1800 nM
same,microsomal CLint,[24],21 µL/min/mg
same,concentration at 1 h,[25],630 nM
same,Drug uptake(free),[26],128 nM
same,inhibition in vivo at 100 mg/kg,Rattus norvegicus [27],62.2%
same,concentration at 1 h,[28],47 nM
